ChEMBL document CHEMBL5214894, “Biosynthetic Interrogation of Soil Metagenomes Reveals Metamarin, an Uncommon Cyclomarin Congener with Activity against Mycobacterium tuberculosis” (J Nat Prod, 2021)
≈ marks a conversion by molar mass, not a printed value.

Assays:
[1] = system: Mycobacterium tuberculosis; assay: Antimycobacterial activity against multi drug-resistant Mycobacterium tuberculosis 565 assessed as bacterial growth inhibition incubated for 6 days by Alamar blue staining based assay; type: functional; conditions: Mycobacterium tuberculosis, 565, 144 h; time 6 day
In short: (§1)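 Strains passaged at 37 °C in 7H9 with OADC, 0.2% glycerol and 0.02% tyloxapol to OD600 0.5–0.7, then diluted to OD600 0.005. Final test range 5 to 0.009 μg/mL. Rifampicin control. Incubated 6 days at 37 °C with 5% CO2. Tween 80 and Alamar Blue then added for 24 h. Absorbance read at 570 nm, normalized to 600 nm.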

[2] = system: Mycobacterium tuberculosis; assay: Antimycobacterial activity against multi drug-resistant Mycobacterium tuberculosis 7791 assessed as bacterial growth inhibition incubated for 6 days by Alamar blue staining based assay; type: functional; conditions: Mycobacterium tuberculosis, 7791, 144 h; time 6 day; in short: as §1
[3] = system: Mycobacterium tuberculosis; assay: Antimycobacterial activity against multi drug-resistant Mycobacterium tuberculosis TN800 assessed as bacterial growth inhibition incubated for 6 days by Alamar blue staining based assay; type: functional; conditions: TN800, 144 h, time 6 day; in short: as §1
[4] = system: Mycobacterium tuberculosis; assay: Antibacterial activity against Mycobacterium tuberculosis mc2 6206 harboring mLux plasmid infected in mouse J774.A1 cells assessed as inhibition of bacterial cell viability incubated for 72 hrs by multimode microplate reader analysis; type: functional, organism-based; conditions: mc2 6206, J774.A1, 72 h
In short: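 Macrophages at (4–5) × 10^5 cells/mL in DMEM/10% FBS, seeded and left to adhere overnight. Infected at MOI 1:10 with mid-log bacteria for 4 h at 37 °C, 5% CO2. Medium supplemented with pantothenate and leucine, each 50 μg/mL. After PBS washes, compound added at 64 to 0.0004 μg/mL for 72 h. Luminescence read-out. IC50 by nonlinear regression. Triplicate; experiment repeated twice.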

| SMILES | MIC [1] | MIC [2] | MIC [3] | IC50 [4] |
| --- | --- | --- | --- | --- |
| C=CC(C)(C)n1cc(C(O)C2NC(=O)[C@H](C(C)C)NC(=O)[C@H](CC(C)C)N(C)C(=O)[C@H](C(C)C)NC(=O)C(C(OC)c3ccccc3)NC(=O)[C@H](C(C)C)NC(=O)C(CC(C)CO)N(C)C2=O)c2ccccc21 (stereo partly specified) | 0.08 µg/mL (≈ 0.0788 µM) | 0.08 µg/mL (≈ 0.0788 µM) | 0.08 µg/mL (≈ 0.0788 µM) | 0.71 µg/mL (≈ 0.699 µM) |
| CO[C@@H](c1ccccc1)[C@H]1NC(=O)[C@H](C)NC(=O)[C@@H](CC(C)CO)N(C)C(=O)C(C(O)c2cn(C(C)(C)[C@@H]3CO3)c3ccccc23)NC(=O)[C@@H]([C@H](C)C=C(C)C)NC(=O)[C@@H](CC(C)C)N(C)C(=O)[C@@H](C(C)C)NC1=O (stereo partly specified) | – | – | – | 0.48 µg/mL (≈ 0.46 µM) |
| CO[C@H]1/C=C/O[C@@]2(C)Oc3c(C)c(O)c4c(O)c(c(/C=N/N5CCN(C)CC5)c(O)c4c3C2=O)NC(=O)/C(C)=C\C=C\[C@H](C)[C@H](O)[C@@H](C)[C@@H](O)[C@@H](C)[C@H](OC(C)=O)[C@@H]1C [RIFAMPIN] | – | – | – | 0.08 µg/mL (≈ 0.0972 µM) |
